Test results reported in ChEMBL document CHEMBL2417522, “N-aryl-6-methoxy-1,2,3,4-tetrahydroquinolines: a novel class of antitumor agents targeting the colchicine site on tubulin” (Eur J Med Chem, 2013).
Values after ≈ are worked out from the molar mass of the structure shown. Active and inactive are the calls of the source. No cut-off for these calls is given here.

Experiments:
KB [1] = assay: Cytotoxicity against human KB cells by SRB method; format: functional
[2] = Cytotoxicity against human KBVIN cells by SRB method; format: functional
A549 [3] = assay: Cytotoxicity against human A549 cells by SRB method; format: functional
DU-145 [4] = assay: Cytotoxicity against human DU145 cells by SRB method; format: functional
Tubulin (Homo sapiens) [5] = target: T1, Tubulin (Homo sapiens) (UniProt P68371+Q9H4B7+P0DPH7+P68366+Q13509+Q71U36+P04350+Q3ZCM7+P07437+P68363+Q9BQE3+Q6PEY2+Q13885+Q9BVA1+Q9BUF5); assay: Competitive inhibition of [3H]colchicine binding to tubulin (unknown origin) at 5 uM after 10 mins by radioligand displacement assay; format: protein-complex assay
Method in brief: (§1)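 [3H]colchicine binding: 1.0 µM tubulin, 5.0 µM [3H]colchicine and inhibitor at 5.0 or 1.0 µM, 10 min at 37 °C, when control binding reaches about 40–60% of maximum. […] Percent inhibition reported.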

[6] = Aqueous solubility of the compound at pH 7.4 after 4 hrs by HPLC-UV method; format: physicochemical; conditions: buffer, pH 7.4, 4 h
Method in brief: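 Solubility at pH 7.4: DMSO stock (1.0 mg/mL) diluted into phosphate buffer, final DMSO 1%; stirred 4 h at rt, centrifuged; saturated supernatant quantified by HPLC–UV against a standard curve (50–0.20 µg/mL in ACN). Triplicate samples.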

[7] = […] partition coefficient, log P of the compound at pH 7.4 after 24 hrs by HPLC analysis; format: physicochemical
Method in brief: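 Compound dissolved at 1.0 mg/mL in […]. Log P taken from the ratio of HPLC peak areas in the […] and water phases.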

Tubulin = assay: Inhibition of tubulin assembly (unknown origin) preincubated for 15 mins followed by GTP addition measured after 20 mins by turbidimetric analysis; format: protein-complex assay, Homo sapiens
Tubulin (Homo sapiens) [8] = target: T1, Tubulin (Homo sapiens); assay: Competitive inhibition of [3H]colchicine binding to tubulin (unknown origin) at 1 uM after 10 mins by radioligand displacement assay; format: protein-complex assay; method in brief: as §1
Liver microsomes = assay: Half life in human liver microsomes at 1 uM by LC-MS analysis; format: ADME, Microsome
DU-145 [9] = assay: Cytotoxicity against human DU145 cells at 60 uM by SRB method; format: functional, cell-based
KBVIN = assay: Cytotoxicity against human KBVIN cells at 60 uM by SRB method; format: functional, cell-based
A549 [10] = assay: Cytotoxicity against human A549 cells at 60 uM by SRB method; format: functional, cell-based
KB [11] = assay: Cytotoxicity against human KB cells at 60 uM by SRB method; format: functional, cell-based

SMILES | GI50 (KB [1]) [nM] | GI50 [2] [nM] | GI50 (A549 [3]) [nM] | GI50 (DU-145 [4]) [nM] | inhibition (Tubulin (Homo sapiens) [5]) [%] | solubility [6] [µg/mL] | logD at 24 h [7] | IC50 (Tubulin) [nM] | inhibition (Tubulin (Homo sapiens) [8]) [%] | t1/2 (Liver microsomes) [min] | growth inhibition (GI) (DU-145 [9]) | growth inhibition (GI) (KBVIN) | growth inhibition (GI) (A549 [10]) | growth inhibition (GI) (KB [11])
CNC(=O)c1cc(Br)cc(N2CCCc3cc(OC)ccc32)c1 | 630 | 930 | 370 | 560 |  |  |  |  |  |  |  |  |  | 
COc1ccc2c(c1)CCCN2c1cc(Br)cc(C(=O)NC2CC2)c1 | 160 | 190 | 170 | 150 | 75 | 0.26 (≈ 0.648 µM) | 4.75 | 1000 |  |  |  |  |  | 
COC(=O)c1cc(Cl)cc(N(C)c2ccc(OC)cc2)c1 | 1610 | 1570 | 1600 | 1460 |  |  |  |  |  |  |  |  |  | 
CC(=O)O[C@H]1C(=O)[C@@]2(C)[C@H]([C@H](OC(=O)c3ccccc3)[C@]3(O)C[C@H](OC(=O)[C@H](O)[C@@H](NC(=O)c4ccccc4)c4ccccc4)C(C)=C1C3(C)C)[C@]1(OC(C)=O)CO[C@@H]1C[C@@H]2O [PACLITAXEL] | 6.4 | 1210 | 7.6 | 6 |  |  |  |  |  |  |  |  |  | 
COC(=O)c1cc(Cl)cc(N2CCCc3cc(OC)ccc32)c1 | 2330 | 1780 | 2230 | 1510 |  |  |  |  |  |  |  |  |  | 
COC(=O)c1cc(N(C)c2ccc(OC)cc2)cc(C(F)(F)F)c1 | 13500 | 13100 | 15100 | 11500 |  |  |  |  |  |  |  |  |  | 
CNC(=O)c1cc(N(C)c2ccc(OC)cc2)cc(C(F)(F)F)c1 | 12300 | 12600 | 14700 | 11900 |  |  |  |  |  |  |  |  |  | 
CNC(=O)c1cc(Cl)cc(N2CCCc3cc(OC)ccc32)c1 | 1040 | 430 | 740 | 1020 |  |  |  |  |  |  |  |  |  | 
COc1ccc(N(C)c2cc(Br)cc(C(=O)N(C)C)c2)cc1 | 6520 | 2380 | 2830 | 3340 |  |  |  |  |  |  |  |  |  | 
COc1ccc2c(c1)CCCN2c1cc(C)nc2ccccc12 | 91 | 55 | 45 | 38 | 87 | 3.21 (≈ 10.5 µM) | 3.98 | 1000 | 61 | 7.89 |  |  |  | 
COc1ccc(N(C)c2cc(Br)cc(C(=O)NC3CC3)c2)cc1 | 170 |  |  |  | 69 | 0.16 (≈ 0.426 µM) | 4.33 | 1600 |  |  |  |  |  | 
CNC(=O)c1ccc(Cl)cc1N(C)c1ccc(OC)cc1 | 188000 | 61000 | 43200 | 98900 |  |  |  |  |  |  |  |  |  | 
COc1ccc(N(C)c2cc(Br)cc(C(=O)O)c2)cc1 |  |  |  |  |  |  |  |  |  |  | inactive | inactive | inactive | inactive
COC(=O)c1cc(Br)cc(N(C)c2ccc(OC)cc2)c1 | 1360 | 1200 | 1240 | 970 |  |  |  |  |  |  |  |  |  | 
CNc1nc(N2CCCc3cc(OC)ccc32)c2ccccc2n1 | 25 | 29 | 27 | 23 | 95 | 7.21 (≈ 22.5 µM) | 1.07 | 920 | 76 | 25.97 |  |  |  | 
COC(=O)c1cc(Br)cc(N2CCCc3cc(OC)ccc32)c1 | 1370 | 1270 | 1120 | 1280 |  |  |  |  |  |  |  |  |  | 
COC(=O)c1ccc(Cl)nc1N(C)c1ccc(OC)cc1 | 260 | 200 | 230 | 210 |  |  |  |  |  |  |  |  |  | 
COc1ccc(N(C)c2cc(Br)cc(C(=O)NC3CCCC3)c2)cc1 | 120 |  |  | 110 |  |  |  |  |  |  |  |  |  | 
COc1ccc(N(C)c2cc(Cl)ccc2CO)cc1 | 19500 | 18100 | 21700 | 16000 |  |  |  |  |  |  |  |  |  | 
COc1ccc2c(c1)CCCN2c1nc(Cl)nc2ccccc12 |  |  |  | 1.5 | 99 |  | 4.13 | 930 | 95 |  |  |  |  | 
CNC(=O)c1cc(Br)cc(N(C)c2ccc(OC)cc2)c1 | 210 | 140 | 250 | 160 | 71 | 0.81 (≈ 2.32 µM) | 4.02 | 2200 |  |  |  |  |  | 
COc1ccc2c(c1)CCCN2c1nc(C)nc2ccccc12 | 11 | 18 | 18 | 15 | 98 | 7.67 (≈ 25.1 µM) | 3.65 | 1000 | 89 | 25.19 |  |  |  | 
CNC(=O)c1cc(Cl)cc(N(C)c2ccc(OC)cc2)c1 | 300 | 230 | 270 | 230 |  |  |  |  |  |  |  |  |  | 
COC(=O)c1ccc(Cl)cc1N(C)c1ccc(OC)cc1 | 1980 | 1890 | 3360 | 1680 |  |  |  |  |  |  |  |  |  | 
COCc1ccc(Cl)cc1N(C)c1ccc(OC)cc1 | 5240 | 2850 | 4530 | 3130 |  |  |  |  |  |  |  |  |  | 
COc1ccc2c(c1)CCCN2c1cccc2ccccc12 | 15600 | 17600 | 17800 | 14800 |  |  |  |  |  |  |  |  |  | 
